Reference: PMC10868414 (Pharmaceutical Biology, 2024)

Columns and labels:
[1] = SDS at 1.0% w/w mixed in diet; ref Elder [1983]; cited from earlier work
[2] = poor water solubility and high permeability; ref Lee et al. [2019]; cited from earlier work
[3] = Elimination of andrographolide in urine and feces; assay type: in vivo, beagle dogs
How it was run: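 Male beagles (2.0–2.5 y, 10–15 kg; n = 4/group), fasted 10 h with water, caged singly; oral capsules equivalent to 3 mg/kg andrographolide, single dose and daily for 7 days. Urine centrifuged; feces mixed 50:50 w/v with methanol. Samples hydrolysed with β-glucuronidase solution (1,000 U/mL, pH 6.8, 37 °C, 30 min), methanol-precipitated with digoxin internal standard, LC-MS/MS (triple quadrupole); mean ± SD.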

[4] = Lipinski's Rule of Five criterion; ref Lipinski et al. [2001]; cited from earlier work

Row | dose excreted ([3]; beagle, dog, urine, po, 3 mg/kg) [%] | Feces excretion of andrographolide ([3]; of the administered dose, after oral administration of A. paniculata formulations) | SMILES | Abnormalities in long-term study [1] | Biopharmaceutics Classification System (BCS) category [2] | logP value [4]
1 |  |  | CCCCCCCCCCCCOS(=O)(=O)[O-].[Na+] [SDS, Sodium dodecyl sulfate] | did not result in any abnormalities |  | 
2 | 0.1 to 1 | less than 0.4% | C=C1CC[C@@H]2[C@](C)(CO)[C@H](O)CC[C@@]2(C)[C@@H]1C/C=C1/C(=O)OC[C@H]1O [andrographolide, Andrographolide] |  | BCS class II | lower than 5
